# LMPTP inh: blocks human LMPTP phosphatase. AID 651560. P24666. recombinant LMPTP-A, OMFP fluorogenic substrate, fluorescence intensity. inhibition, % at 20 µM. hit rate 0.22% among 360,000;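 active = compounds that cut the enzyme signal by at least half of the control window in the single-dose screen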;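 note: plate controls were DMSO wells with enzyme plus substrate for no effect and substrate without enzyme for full effect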
# Target sequence (P24666 whole entry, looked up): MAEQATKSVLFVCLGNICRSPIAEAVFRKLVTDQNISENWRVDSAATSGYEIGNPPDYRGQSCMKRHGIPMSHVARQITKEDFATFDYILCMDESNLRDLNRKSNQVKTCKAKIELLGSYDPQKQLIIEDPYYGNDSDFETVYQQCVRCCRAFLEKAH
#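 Assay system: LMPTP-A phosphatase enzyme | Input: 0.625 nM enzyme | Also added: Fluorogenic phosphatase substrate OMFP at 400 µM final | Compound dosing: One test concentration per compound, 20 µM, with 3% DMSO overall | Schedule: 50 min enzyme reaction at room temperature, protected from light | Signal: Fluorescence intensity | Benchmarks: no-enzyme and uninhibited controls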
# NadD block: NadD (S. aureus) enzyme inhibition; purified NadD enzyme, colorimetric absorbance read-out; inhibition, % at 20 µM; hit rate 0.78% among 360,000; in the data active = inhibition above about 26%
# Scp1 inh: blocks human Scp-1 phosphatase activity; Q9GZU7; Recombinant Scp1, phosphopeptide, malachite green phosphate absorbance; inhibition, % at 20 µM; hit rate 0.88% among 340,000; AID 493091;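 active = inhibition above about 50% at 20 µM, limit read from the data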;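 note: plate controls were DMSO wells with enzyme for no effect and wells lacking enzyme for full effect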
#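 System: truncated SCP-1 phosphatase (76-261aa); medium: Tris acetate buffer pH 5.5 with MgCl2 and Tween-20; incubation: 45 min room-temperature reaction, 5 min colour, 30 min stabiliser; compound: single 20 µM dose, 1% DMSO; reagent: Phosphorylated 17-residue peptide substrate; read-out: % inhibition at 20 µM; technique: colorimetric free-phosphate detection, absorbance 630 nm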
# rCAG RNA binder: r(CAG) repeat RNA binding. TO-PRO-1 dye displacement fluorescence. inhibition, % at 3 µM. hit rate 1.3% among 370,000;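 active = inhibition above the plate cutoff, the mean of all test compounds on that plate plus 3 SD, cut at about 35% in these data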;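 note: 0% = DMSO alone and 100% = 100 µM mitoxantrone as full dye displacement; higher means more dye released from RNA so lower well fluorescence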
# STEP inh: blocks human striatal-enriched tyrosine phosphatase; P54829; recombinant STEP, OMFP fluorogenic substrate, fluorescence; inhibition, % at 20 µM; hit rate 0.25% among 360,000; AID 588621;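 active = inhibition at 20 µM, scaled per plate between control wells, above about 37%, limit read from the data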;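 note: 0% = DMSO with enzyme and substrate and 100% = substrate only without enzyme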
# Target sequence (P54829 whole entry, looked up): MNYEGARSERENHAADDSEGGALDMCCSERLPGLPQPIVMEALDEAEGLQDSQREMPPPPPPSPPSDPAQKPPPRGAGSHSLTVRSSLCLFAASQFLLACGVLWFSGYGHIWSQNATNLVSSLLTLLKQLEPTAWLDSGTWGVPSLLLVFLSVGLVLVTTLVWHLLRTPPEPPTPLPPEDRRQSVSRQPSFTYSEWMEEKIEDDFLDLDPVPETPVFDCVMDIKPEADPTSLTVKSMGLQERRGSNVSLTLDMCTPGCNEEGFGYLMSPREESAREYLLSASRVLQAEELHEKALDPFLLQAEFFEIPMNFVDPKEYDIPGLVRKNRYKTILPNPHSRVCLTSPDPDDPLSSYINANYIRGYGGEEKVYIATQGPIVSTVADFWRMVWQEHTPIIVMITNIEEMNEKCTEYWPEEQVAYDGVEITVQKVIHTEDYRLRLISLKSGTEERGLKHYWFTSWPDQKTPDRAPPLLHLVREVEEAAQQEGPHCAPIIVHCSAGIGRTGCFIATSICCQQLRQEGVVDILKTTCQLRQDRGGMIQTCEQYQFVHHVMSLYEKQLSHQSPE
#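 Material: STEP (striatal-enriched tyrosine phosphatase) enzyme, cell-free | Medium: 50 mM Bis-Tris pH 6.0 with 2.5 mM DTT and 0.005% Tween 20 | Read-out: Percent inhibition scaled to no-enzyme and uninhibited-enzyme controls, plate-pattern corrected | Signal: Fluorescence read at 480 nm ex / 540 nm em | Times: 20 min reaction, room temperature, in the dark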
# rCAG bind conf: r(CAG) RNA repeat binding, confirmation; AID 652065; TO-PRO-1 dye displacement fluorescence; hit rate 70% among 4,300; inhibition, % at 3 µM; shares compounds with rCAG RNA binder;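 active = inhibition above a per-plate cutoff, the mean inhibition of sample wells plus 3 SD, cut at about 35% in these data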;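 note: loss of TO-PRO-1 fluorescence as compound displaces dye from 1x1 AA loop RNA; 0% = DMSO only wells and 100% = 100 µM mitoxantrone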
# DNA CAG counter: disrupts DNA CAG TO-PRO-1 complex, flagging rCAG hits; shares compounds with rCAG RNA binder; d(CAG) DNA oligo TO-PRO-1 dye displacement, fluorescence; inhibition, % at 3 µM; hit rate 94% among 4,300;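 active = inhibition above its plate's cutoff, the mean test-well inhibition plus 3 SD, cut at about 4.8% in these data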;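 note: 0% = DNA dye mix with DMSO and 100% = 100 µM mitoxantrone; hits displace the dye from DNA and so lower well fluorescence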
# DNA CAG DR: DNA CAG dye complex inhibition, dose response counter-screen | shares compounds with rCAG RNA binder | DNA CAG/GTC duplex TO-PRO-1 dye displacement fluorescence | IC50, µM | hit rate 20% among 250 | AID 686960; in the data active = IC50 below about 10 µM
# * hit, by the source's call; i = inactive; / = no result shown. Most compounds without a hit are left out; they make up all but 2.6% or so of the library.
SMILES,LMPTP inh,NadD block,Scp1 inh,rCAG RNA binder,STEP inh,rCAG bind conf,DNA CAG counter,others
O=C(N/N=C/c1ccco1)c1cccc(NC(=O)c2ccccc2Cl)c1,0,-3,-5,15,1,/,/,
CC1(C)CCC(C)(C)c2cc(NC(=O)c3ccc(C(=O)O)cc3)ccc21,/,/,/,53*,/,36*,7.5*,
Cc1ccc(CNC[C@@]23CO[C@H](c4ccc(Cl)cc4)N2[C@@H](c2ccc(Cl)cc2)SC3)o1,/,/,/,4,/,/,/,
COc1ccc(/C=C2\C(=O)ON=C2c2cccc([N+](=O)[O-])c2)cc1,/,/,/,41*,/,20,6.0*,
CCCn1c(N)c(N2CCCCC2)c(=O)n(CC(=O)Nc2ccc(OC(F)(F)F)cc2)c1=O,-4,2,-13,37*,-2,2,0,
CCOC(=O)[C@]12CCCC3=C1N(CCC3)C(=O)[C@@H](CC(=O)NCc1cccc(C(F)(F)F)c1)C2,/,/,/,-1,/,/,/,
O=C(CCCN1C(=O)/C(=C/c2ccco2)SC1=S)Nc1cccc(C(=O)O)c1,6,-5,51*,68*,18,45*,17*,
O=C(NCc1ccccc1)c1sc(=S)n2c1[nH]c(=O)c1ccccc12,1,17,-8,47*,3,83*,50*,
Cc1nc(-c2ccccc2)c(-c2ccccc2)[nH]1,5,-7,-2,1,-2,/,/,
COc1cc(/C=N/Nc2ccc([N+](=O)[O-])cc2S(=O)(=O)N2CCOCC2)cc(OC)c1OC,1,-5,-4,1,0,/,/,
O=C(c1cc(-c2ccccc2Cl)nc2ccccc12)N1CCOCC1,1,-2,-3,0,3,/,/,
COc1ccc(S[C@]2(C(=O)N3CCCC3)CC(=O)N(P(=O)(OC)OC)[C@@H]2c2ccc(OC)cc2)cc1,/,/,/,2,/,/,/,
CCCc1cn(-c2ccc3c(c2)[C@]2(CC(=O)N(C)C2c2ccccc2)C(=O)N3CC(C)C)nn1 (some centres undefined),/,/,/,0,/,/,/,
CN1C(=O)C(c2cn(C)c3ccccc23)(c2cn(C)c3ccccc23)c2ccccc21,/,/,/,14,/,/,/,
CC(C)(C)c1ccc(CC(=O)N2CCC2(C)C(=O)NS(=O)(=O)c2ccc(Cl)s2)cc1 (centres undefined),-2,-3,/,62*,1,61*,24*,
COC(=O)[C@]12C[C@H](CC(=O)NCCc3ccccc3OC)C(=O)N(CCc3ccc(OC)c(OC)c3)C1=C[C@H](C(C)C)O[C@@H]2C1CC1,/,/,/,3,/,/,/,
COc1ccc(CN(C)S(=O)(=O)c2nnc(NC(=O)c3ccccc3Br)s2)cc1,1,-1,-6,73*,-2,52*,18*,
O=C(CCc1nc(-c2ccccc2F)no1)NCCc1cccc(F)c1,/,/,/,1,/,/,/,
Cc1noc(C)c1CSCC(=O)Nc1nc2c(F)cc(F)cc2s1,9,2,44,36*,6,29,18*,
C=CCNc1nc(C(=O)OCC(=O)Nc2cc(S(C)(=O)=O)ccc2Cl)cs1,0,2,3,6,-1,/,/,
CCCCOCCCNC(=O)C[C@H]1C[C@@]2(C(=O)OC)C(=C[C@H](COCc3ccccc3)O[C@@H]2C)N(Cc2ccc(Cl)cc2Cl)C1=O,/,/,/,4,/,/,/,
S=c1[nH]nc(-c2ccc(Cl)cc2)n1/N=C/C=C/c1ccco1,4,6,2,37*,2,35*,13*,
COc1cc(C)c2c(c1C=O)Oc1c(c(C)c(O)c3c1C(O)OC3=O)OC2=O (centres undefined),-9,11,10,54*,2,34,7.0*,
CCN(CC)C(=O)CC[C@@H]1CC[C@]2(CCCN(C(=O)C3CCCCC3)C2)O1,/,/,/,-2,/,/,/,
Cc1cc(NC(=S)N(Cc2ccc(Br)cc2)Cc2ccc(C(=O)O)cc2)ccc1Cl,2,14,-12,75*,1,82*,48*,
SMILES,LMPTP inh,NadD block,Scp1 inh,rCAG RNA binder,STEP inh,rCAG bind conf,DNA CAG counter,others
CCc1c(-c2cccc(OC)c2)ncn1CCc1ccccc1OC,/,/,/,-3,/,/,/,
CC(CCN1CCC(C(O)(c2ccccc2)c2ccccc2)CC1)Oc1cc(F)cc(C#N)c1 (centres undefined),/,/,/,4,/,/,/,
CC(=O)NS(=O)(=O)c1ccc(NC(=O)c2ccc3c(c2)C(=O)N(CCC(C)C)C3=O)cc1,2,9,-5,58*,-1,59*,19*,
O=C(O)c1ccc(NC(=S)NC(=O)c2cccc(COc3ccccc3)c2)cc1,8,7,-1,48*,26,49*,16*,
O=C(CCCN1C(=O)/C(=C\c2cccs2)SC1=S)Nc1ccc(O)cc1C(=O)O,0,-6,9,60*,18,60*,23*,
CC1Cc2cc(/C=C3/SC(=S)NC3=O)ccc2O1 (centres undefined),2,1,8,37*,1,23,5.9*,
COc1ccc(S[C@]2(C(=O)N3CCN(c4ncccn4)CC3)CC(=O)N(c3ccsc3)[C@@H]2c2ccc(OC)cc2)cc1,/,/,/,13,/,/,/,
O=S(=O)(N/N=C1/CC(c2ccccc2)Oc2ccccc21)c1ccccc1 (centres undefined),3,1,-15,36*,-1,32,9.6*,
O=C(COc1ccccc1Cl)Nc1ccccc1C(=O)Nc1cccc(C(=O)O)c1,-1,-1,-5,40*,-2,23,2,
Cc1[nH]n(-c2ccccc2)c(=O)c1C(c1cccc([N+](=O)[O-])c1)c1c(C)[nH]n(-c2ccccc2)c1=O,3,14,9,68*,-2,50*,20*,
COc1ccc(NC(=O)Nc2nnc(CC(=O)Nc3ccccc3)s2)cc1,-2,0,6,42*,-1,16,15*,
Cc1cccc(-c2cccc3c4c([nH]c23)[C@@H]2C[C@H](N(C)C(=O)c3ccccc3C)[C@H]([C@H](C)O)CN2CC4)c1,/,/,/,4,/,/,/,
COc1ccc(C(=O)/C=C/c2ccc(O)cc2)c(O)c1C/C=C(\C)CCC=C(C)C,3,-5,-7,69*,-2,65*,28*,
CC(=O)NC(c1ccccc1)c1cc(Cl)c2cccnc2c1O (centres undefined),2,1,-6,0,4,/,/,
Cc1ccc(S(=O)(=O)/N=C2\C=C(NS(=O)(=O)c3ccccc3)C(=O)c3ccccc32)cc1,2,13,-15,40*,-4,84*,51*,

# Screening results deposited in PubChem BioAssay by several laboratories.
